# ChEMBL document CHEMBL5352425, “Discovery of the 4-aminopiperidine-based compound EM127 for the site-specific covalent inhibition of SMYD3” (Eur J Med Chem, 2022)
# Activity calls are given as the source filed them. The rule behind the calls is not given here.
# Experiments:
# [1] = target: T1, Histone-lysine N-methyltransferase SMYD3 (Homo sapiens) (UniProt Q9H7B4); test: Binding affinity to full length recombinant SMYD3 (unknown origin) overexpressed in Escherichia coli Rosetta cells assessed as covalent adduct formation by SPR analysis
# T1 sequence (whole entry): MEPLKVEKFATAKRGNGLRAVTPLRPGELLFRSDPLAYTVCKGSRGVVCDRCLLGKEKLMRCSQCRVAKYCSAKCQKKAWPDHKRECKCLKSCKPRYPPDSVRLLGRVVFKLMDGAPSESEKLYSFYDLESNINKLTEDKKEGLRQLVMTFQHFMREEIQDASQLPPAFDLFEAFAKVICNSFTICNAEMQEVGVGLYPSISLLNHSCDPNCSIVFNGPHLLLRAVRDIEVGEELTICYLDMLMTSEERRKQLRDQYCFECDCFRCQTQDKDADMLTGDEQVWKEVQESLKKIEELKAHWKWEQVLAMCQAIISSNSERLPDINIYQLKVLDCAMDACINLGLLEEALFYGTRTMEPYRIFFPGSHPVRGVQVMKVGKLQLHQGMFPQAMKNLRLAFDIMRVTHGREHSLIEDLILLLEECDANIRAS
# Outline: (§1)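 SPR on Biacore X100 at 15 °C: SMYD3 amine-coupled on CM5 chips at 6500–10000 RU, immobilised in HBS-T pH 7.4. Analysis buffer Tris-HCl 50 mM, NaCl 150 mM, 2 mM DTT, 0.05% Tween-20, 2% DMSO, pH 8.0, with or without SAM at saturating concentration. Equilibrium responses solvent-corrected.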
# [2] = target: T1, Histone-lysine N-methyltransferase SMYD3 (Homo sapiens); test: Inhibition of full length recombinant SMYD3 (unknown origin) at 50 uM measured for 1 hr by LC-ESI-MS analysis relative to control
# Outline: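 SMYD3 preincubated 1 h at 23 °C with compound (SMYD3 5 μM, compound 50 μM, 2% DMSO), or at 5 μM compound for 1 or 24 h. Stopped with H2O/AcCN/FA, peptide methylation quantified by LC-ESI-MS. Duplicate.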
# [3] = target: T1, Histone-lysine N-methyltransferase SMYD3 (Homo sapiens); test: Binding affinity to full length recombinant SMYD3 (unknown origin) at Cys186 residue overexpressed in Escherichia coli Rosetta cells assessed as covalent adduct formation measured for 24 hrs by LC-MS analysis; conditions: dose 1-100 µM
# Outline: (§2)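 Recombinant SMYD3 expressed in E. coli Rosetta 2, final 10 μM, incubated at 23 °C in Tris 50 mM pH 8.0, 75 mM NaCl with compound at final 1, 10 or 100 μM, or equimolar 10 μM with sampling at 0–24 h. Samples DTT-denatured at 56 °C, iodoacetamide-alkylated, digested overnight with trypsin plus chymotrypsin at 30 °C, then analysed by LC-MS/MS on Q-ToF for adducted peptides. Triplicate.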
# [4] = target: T1, Histone-lysine N-methyltransferase SMYD3 (Homo sapiens); test: Inhibition of SMYD3 in human HCT-116 cells assessed as decrease in cleaved PARP level at 5 uM measured for 48 to 72 hrs by immunoblotting analysis; format: cell-based; conditions: time 48-72 hrs
# Outline: (§3)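 HCT116 or MDA-MB-231 cells treated with compound, DMSO as control. Whole-cell lysates in Tris/EDTA/NaCl/1% Triton X-100 with protease and phosphatase inhibitors. 20 μg protein run on 7.5% SDS-PAGE and blotted to nitrocellulose, probed for phospho-ERK1/2 (Thr202/Tyr204), total ERK1/2 and cleaved PARP, with actin as loading control.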
# [5] = target: T1, Histone-lysine N-methyltransferase SMYD3 (Homo sapiens); test: Inhibition of SMYD3 in human HCT-116 cells assessed as decrease in ERK1/2 phosphorylation upto 5 uM by immunoblotting analysis; format: cell-based; conditions: time 48-72 hrs, TDE = time-dependent effect; outline: as §3
# [6] = target: T1, Histone-lysine N-methyltransferase SMYD3 (Homo sapiens); test: Inhibition of SMYD3 in human MDA-MB-231 cells assessed as decrease in ERK1/2 phosphorylation measured for 48 to 72 hrs by immunoblotting analysis; format: cell-based; conditions: dose <= 5.0 µM, time 48-72 hrs; outline: as §3
# [7] = target: T1, Histone-lysine N-methyltransferase SMYD3 (Homo sapiens); test: Inhibition of SMYD3 in human MDA-MB-231 cells assessed as decrease in cleaved PARP level at 5 uM measured for 48 to 72 hrs by immunoblotting analysis; format: cell-based; conditions: time 48-72 hrs; outline: as §3
# [8] = target: T2, Histone-lysine N-methyltransferase SMYD3 (Homo sapiens, UniProt Q9H7B4); test: Binding affinity to full length recombinant SMYD3 (unknown origin) overexpressed in Escherichia coli Rosetta cells assessed as dissociation constant by SPR analysis; outline: as §1
# T2 sequence (Q9H7B4 whole entry): T1 sequence (whole entry)
# MDA-MB-231 [9] = test: Antiproliferative activity against in human MDA-MB-231 cells assessed as reduction in cell viability measured after 48 hrs by trypan blue staining based phase contrast microscopic analysis; format: functional
# Outline: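 MDA-MB-231 cells in DMEM with 10% FBS and penicillin/streptomycin at 37 °C, 5% CO2, treated 48 h at 5 μM (vehicle 0.5% DMSO, DMSO control). Floating plus trypsinized adherent cells pooled, mixed with 0.01% trypan blue, unstained and stained cells counted by phase-contrast microscopy, % viable cells calculated. Mean ± SD, n=3.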
# [10] = target: T1, Histone-lysine N-methyltransferase SMYD3 (Homo sapiens); test: Inhibition of SMYD3 in human MDA-MB-231 cells assessed as decrease in ERK1/2 phosphorylation upto 5 uM by immunoblotting analysis; format: cell-based; conditions: time 48-72 hrs, TDE = time-dependent effect; outline: as §3
# [11] = target: T1, Histone-lysine N-methyltransferase SMYD3 (Homo sapiens); test: Inhibition of SMYD3 in human HCT-116 cells assessed as decrease in ERK1/2 phosphorylation measured for 48 to 72 hrs by immunoblotting analysis; format: cell-based; conditions: dose <= 5.0 µM, time 48-72 hrs; outline: as §3
# MDA-MB-231 [12] = test: Downregulation of c-MET mRNA expression in human MDA-MB-231 cells at 50 uM measured for 48 to 72 hrs by RT-qPCR analysis; format: functional, cell-based; conditions: time 48-72 hrs
# Outline: (§4)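 MDA-MB-231 or SMYD3-knockout (CRISPR/Cas9) MDA-MB-231 cells in DMEM/10% FBS treated 48 h with 0.5–50 μM compound, or 72 h with reference inhibitor at 10–50 μM; DMSO control. Total RNA extracted with TRI reagent, CDK2, c-MET, FN1 and N-CAD transcripts measured by RT-qPCR and quantified by the ddCT method.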
# MDA-MB-231 [13] = test: Downregulation of CDK2 mRNA expression in human MDA-MB-231 cells at 50 uM measured for 48 to 72 hrs by RT-qPCR analysis; format: functional, cell-based; conditions: time 48-72 hrs; outline: as §4
# MDA-MB-231 [14] = test: Downregulation of FN1 mRNA expression in human MDA-MB-231 cells at 50 uM measured for 48 to 72 hrs by RT-qPCR analysis; format: functional, cell-based; conditions: time 48-72 hrs; outline: as §4
# [15] = target: T1, Histone-lysine N-methyltransferase SMYD3 (Homo sapiens); test: Inhibition of full length recombinant SMYD3 (unknown origin) at 5 uM measured at 24 hrs by LC-ESI-MS analysis relative to control
# MDA-MB-231 [16] = test: Downregulation of N-cadherin mRNA expression in human MDA-MB-231 cells at 50 uM measured for 48 to 72 hrs by RT-qPCR analysis; format: functional, cell-based; conditions: time 48-72 hrs; outline: as §4
# [17] = target: T2, Histone-lysine N-methyltransferase SMYD3; test: Inhibition of full length recombinant SMYD3 (unknown origin) measured at 24 hrs
# [18] = Stability in human plasma measured at 6 hrs by LC-MS analysis; format: ADME, cell-free
# Outline: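 Compound spiked to final 10 μM into healthy-volunteer human plasma and held at 37 °C with gentle agitation. At 0–360 min, proteins precipitated with ice-cold acetonitrile containing propranolol internal standard. Supernatant dried, reconstituted, analysed by LC-MS with SIM (m/z 312; IS 260). Analyte/IS peak-area ratio followed over time, relative to time 0.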
# MDA-MB-231 [19] = test: Effect on CDK2 mRNA expression in SMYD3 knockout human MDA-MB-231 cells at 0.5 to 5 uM measured for 48 to 72 hrs by RT-qPCR analysis; format: functional, cell-based; conditions: dose 0.5-5 µM, time 48-72 hrs; outline: as §4
# MDA-MB-231 [20] = test: Downregulation of CDK2 mRNA expression in human MDA-MB-231 cells at 0.5 uM by RT-qPCR analysis; format: functional, cell-based; outline: as §4
# MDA-MB-231 [21] = test: Effect on FN1 mRNA expression in SMYD3 knockout human MDA-MB-231 cells at 0.5 to 5 uM measured for 48 to 72 hrs by RT-qPCR analysis; format: functional, cell-based; conditions: dose 0.5-5 µM, time 48-72 hrs; outline: as §4
# MDA-MB-231 [22] = test: Effect on c-MET mRNA expression in SMYD3 knockout human MDA-MB-231 cells at 0.5 to 5 uM measured for 48 to 72 hrs by RT-qPCR analysis; format: functional, cell-based; conditions: dose 0.5-5 µM, time 48-72 hrs; outline: as §4
# [23] = target: T2, Histone-lysine N-methyltransferase SMYD3; test: Binding affinity to full length recombinant SMYD3 (unknown origin) overexpressed in Escherichia coli Rosetta cells assessed as inhibition constant measured after 1 hr by LC-MS analysis
# [24] = target: T1, Histone-lysine N-methyltransferase SMYD3 (Homo sapiens); test: Binding affinity to full length recombinant SMYD3 (unknown origin) at Cys186 residue overexpressed in Escherichia coli Rosetta cells assessed as covalent adduct formation at 1 to 100 uM measured after 1 hr by LC-MS analysis relative to control; conditions: dose 1-100 µM; outline: as §2
# MDA-MB-231 [25] = test: Downregulation of C-MET mRNA expression in human MDA-MB-231 cells at 0.5 uM by RT-qPCR analysis; format: functional, cell-based; outline: as §4
# [26] = target: T1, Histone-lysine N-methyltransferase SMYD3 (Homo sapiens); test: Inhibition of SMYD3 in human HCT-116 cells assessed as increase in cleaved PARP level at 5 uM measured for 48 to 72 hrs by immunoblotting analysis; conditions: time 48-72 hrs
# [27] = target: T1, Histone-lysine N-methyltransferase SMYD3 (Homo sapiens); test: Binding affinity to full length recombinant SMYD3 (unknown origin) overexpressed in Escherichia coli Rosetta cells assessed as Kinact/Ki ratio measured after 1 hr by LC-MS analysis
# [28] = target: T1, Histone-lysine N-methyltransferase SMYD3 (Homo sapiens); test: Binding affinity to full length recombinant SMYD3 (unknown origin) overexpressed in Escherichia coli Rosetta cells assessed as inactivation constant measured after 1 hr by LC-MS analysis
# MDA-MB-231 [29] = test: Effect on N-cadherin mRNA expression in SMYD3 knockout human MDA-MB-231 cells at 0.5 to 5 uM measured for 48 to 72 hrs by RT-qPCR analysis; format: functional, cell-based; conditions: dose 0.5-5 µM, time 48-72 hrs; outline: as §4
# [30] = target: T1, Histone-lysine N-methyltransferase SMYD3 (Homo sapiens); test: Binding affinity to full length recombinant SMYD3 (unknown origin) at Cys186 residue overexpressed in Escherichia coli Rosetta cells assessed as covalent adduct formation at 1 to 100 uM by LC-MS analysis; conditions: dose 1-100 µM, time <= 24.0 hrs, TDE = time-dependent effect; outline: as §2
# [31] = target: T1, Histone-lysine N-methyltransferase SMYD3 (Homo sapiens); test: Binding affinity to full length recombinant SMYD3 (unknown origin) at Cys186 residue overexpressed in Escherichia coli Rosetta cells assessed as covalent adduct formation at 1 to 100 uM measured for 24 hrs by LC-MS analysis relative to control; conditions: dose 1-100 µM; outline: as §2
SMILES,Activity [1],inhibition [2],Activity [3],inhibition [5],inhibition [6],inhibition [7],Kd [8],inhibition [10],inhibition [11],inhibition [15],IC50 [17],other results
O=C(CCl)NC1CCN(C(=O)c2cc(C3CC3)on2)CC1,Active,14%,Dose-Dependent Effect,–,–,–,–,–,–,–,–,–
O=C(NC1CCNCC1)c1cc(C2CC2)on1,–,29.1%,–,Tde,Dose-Dependent Effect,inactive,32 µM,Tde,Dose-Dependent Effect,–,–,inhibition [4]: inactive; Activity (MDA-MB-231 [9]): inactive
Cc1cc(C(=O)N2CCC(NC(=O)CCl)CC2)no1,inactive,< 5%,–,–,–,–,–,–,–,–,–,–
O=C1Cc2cc(C(=O)N[C@H]3C[C@H]4CC[C@@H](C3)C4S(=O)(=O)CC3CCN(CCCC(F)(F)F)CC3)c(Cl)cc2N1 (some centres not stated),–,100%,–,–,–,–,–,–,–,50.2%,0.689 µM,Activity (MDA-MB-231 [12]): Active; Activity (MDA-MB-231 [13]): Active; Activity (MDA-MB-231 [14]): Active; Activity (MDA-MB-231 [16]): Active
NC1CCN(C(=O)c2cc(C3CC3)on2)CC1,–,5%,–,–,–,–,–,–,–,–,–,–
O=C(NC1CCN(C(=O)CCl)CC1)c1cc(C2CC2)on1,Active,92.1%,Dose-Dependent Effect,Tde,Dose-Dependent Effect,Active,13 µM,Tde,Dose-Dependent Effect,85.6%,0.37 µM,remaining at 6 h [18]: 76%; Activity (MDA-MB-231 [19]): inactive; Activity (MDA-MB-231 [20]): Active; Activity (MDA-MB-231 [21]): inactive; Activity (MDA-MB-231 [22]): inactive; Ki [23]: 6.11 µM; Activity [24]: 50%; Activity (MDA-MB-231 [25]): Active; inhibition [26]: Active; Ratio [27]: 73.5 M⁻¹ s⁻¹; Kinact [28]: 4.49 10^-4/s; Activity (MDA-MB-231 [29]): inactive; Activity [30]: Tde; Activity [31]: 100%
